From paper PMC3008344 (Molecular nutrition & food research, 2009)

How the values were obtained:
[1] = test system: MDA-MB-231-GFP human breast cancer cells; assay: Colony formation assay; type: cell-based; details: for Effect on colony formation: MDA-MB-231-GFP cells, 10 days, 10–40 μM range tested; for IC50: Homo sapiens, 240 h, read-out: IC50 for inhibition of colony formation
Method in brief: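 MDA-MB-231-GFP cells were seeded at 1000 per 100 mm plate in 2% FBS medium and grown 3 days to form small colonies. They were then treated 10 days with test compound at 10–40 μM (positive control 5–15 μM) or DMSO/ethanol (1:4) vehicle. Colonies were methanol-fixed, stained with 0.1% methylene blue and counted by image analysis. Survival (%) = colonies treated/control × 100. IC50 came from survival curves; mean ± SD, ≥2 experiments.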

[2] = test system: MDA-MB-231-GFP human breast cancer cells; assay: Visible lung metastases counted at sacrifice; type: in vivo, Nu/Nu female BALB/c mice; details: 500 mg/kg diet each, control 70%
[3] = test system: MDA-MB-231-GFP tumor tissue; assay: Tumor immunohistochemistry: Ki-67 proliferation; type: in vivo, Nu/Nu female BALB/c mice; details: tumor tissue from 5 mice/group, 500 mg/kg diet
Method in brief: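 Female Nu/Nu BALB/c mice (6 weeks) received 2 × 10^6 MDA-MB-231-GFP cells s.c. (inguinal) in 50% matrigel. At ~25 mm3 they were randomised (10/group) to tocopherol-stripped AIN-76A diet with 33 IU all-rac-α-tocopherol acetate/kg, ± test form at 500 mg/kg, for 24 days. Formalin-fixed tumours were cut into 5 μm sections and stained for Ki-67. Positive cells were counted in 5 fields (400×) per tumour, 5 mice/group; Mann-Whitney test.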

[4] = test system: MDA-MB-231-GFP tumor tissue; assay: Tumor immunohistochemistry: TUNEL apoptosis; type: in vivo, Nu/Nu female BALB/c mice; details: tumor tissue from 5 mice/group, 500 mg/kg diet
Method in brief: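 Xenografts came from female Nu/Nu BALB/c mice carrying s.c. MDA-MB-231-GFP tumours in matrigel. From ~25 mm3, mice were fed for 24 days a tocopherol-stripped AIN-76A basal diet (33 IU all-rac-α-tocopherol acetate/kg) with or without 500 mg/kg test vitamin E form. TUNEL (ApopTag) staining was done on deparaffinised 5 μm sections of formalin-fixed tumours. Brown nuclei were scored in 15 fields (400×) per tumour, 5 mice/group; Mann-Whitney test.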

[5] = test system: human MDA-MB-231 breast cancer cells; details: supplemented in the diet, MDA-MB-231 cells; cited from earlier work
[6] = test system: BALB/c 66cl-4-GFP mouse mammary cancer cells; details: formulated in liposomes, oral gavage, BALB/c 66cl-4-GFP cells; cited from earlier work
[7] = test system: Survivin; assay: Western blot of Survivin protein expression; type: cell-based, human; details: MDA-MB-231-GFP cells; for Survivin protein expression: 5 days
Method in brief: (§1)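 Whole-cell extracts came from the same 5-day-treated MDA-MB-231-GFP samples (2% FBS) used for annexin V analysis. Blots were incubated overnight at 4°C with primary antibody in 0.1% BSA/TBST against PARP (cleavage), Survivin, DR5 or GAPDH. After TBST washes they were probed with HRP-conjugated secondary antibody.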

[8] = test system: PARP; assay: Western blot of PARP cleavage; type: cell-based, human; details: MDA-MB-231-GFP cells; for PARP cleavage: 5 days
Method in brief: as §1

[9] = test system: DR5; assay: Western blot of DR5 protein expression; type: cell-based, human; details: MDA-MB-231-GFP cells; for DR5 protein expression: 5 days
[10] = test system: MDA-MB-231-GFP human breast cancer cells; assay: Annexin V-PE apoptosis assay; type: cell-based; details: MDA-MB-231-GFP cells; for Induction of apoptosis (annexin V-PE positive cells): 5 day treatments

IC50 [1] [µM] | Compound | Effect on colony formation [1] | Incidence of visible lung metastases [2] [%] | Decrease of Ki-67 positive cells in tumor in comparison to control group [3] | Increase of TUNEL positive cells in tumor in comparison to control group [4] | Tumor burden in xenograft model [5] | Tumor growth in syngeneic mouse model [6] | Survivin protein expression [7] | PARP cleavage [8] | DR5 protein expression [9] | Induction of apoptosis (annexin V-PE positive cells) [10] | Effect of αT co-treatment on γT- and α-TEA-induced downregulation of Survivin [7] | Block of α-TEA-induced apoptosis by αT ([10]; 10 μM αT plus 10 μM α-TEA, 5 days) [%] | Block of γT-induced apoptosis by αT ([10]; 10 μM αT plus 40 μM γT, 5 days) [%] | Effect of αT co-treatment on γT- and α-TEA-induced cleavage of PARP [8] | Effect of αT co-treatment on γT- and α-TEA-induced upregulation of DR5 [9]
 | Cc1c(C)c2c(c(C)c1O)CCC(C)(CCCC(C)CCCC(C)CCCC(C)C)O2 (racemic) [all-rac-αT, all-racemic-α-tocopherol] | no inhibitory effect | 30 | 23% | 2.1 fold | reduced tumor burden | suppressed tumor growth | did not downregulate Survivin | did not cause cleavage of PARP | induced an increase in DR5 protein expression |  |  |  |  |  | 
4.8 | Cc1c(C)c2c(c(C)c1OCC(=O)O)CC[C@@](C)(CCC[C@H](C)CCC[C@H](C)CCCC(C)C)O2 [α-TEA, RRR-α-tocopherol ether-linked acetic acid analog] |  | 30 | 39% | 2.1 fold |  | suppressed tumor growth | downregulation of anti-apoptotic Survivin | PARP cleavage | upregulation of pro-apoptotic death receptor DR5 | induced dose-dependent apoptosis |  |  |  |  | 
 | Cc1c(C)c2c(c(C)c1O)CC[C@@](C)(CCC[C@H](C)CCC[C@H](C)CCCC(C)C)O2 [αT, RRR-α-tocopherol] | no inhibitory effect | 60 | but not αT or αT + γT groups | but not in the αT or αT + γT groups |  |  | did not downregulate Survivin | did not cause cleavage of PARP | induced an increase in DR5 protein expression |  | blocked | 70 | 60 | blocked | blocked
11.8 | Cc1c(O)cc2c(c1C)O[C@](C)(CCC[C@H](C)CCC[C@H](C)CCCC(C)C)CC2 [γT, RRR-γ-tocopherol] |  | 30 | no significant difference | 1.9 fold |  | suppressed tumor growth | downregulation of anti-apoptotic Survivin | PARP cleavage | upregulation of pro-apoptotic death receptor DR5 | induced dose-dependent apoptosis |  |  |  |  | 
